# Screening results: PubChem BioAssay, Johns Hopkins Ion Channel Center
# Most compounds without a hit are left out; they make up all but 2.3% or so of the library.
# TRPC6 inh: inhibitors of mouse TRPC6 channel; B-score at 10 µM; hit rate 1.1% among 310,000; HEK293-TRPC6, membrane potential dye, ACh-evoked depolarization; stronger effect = lower value; AID 2553;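 active means B-score under library mean minus 3 SD, initial fluorescence not abnormally high, positive integrated signal ratio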;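 further: B-score derived from integrated fluorescence ratio over the kinetic read; more negative B-score means stronger inhibition of depolarization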
# Target sequence (Q61143 whole entry, looked up): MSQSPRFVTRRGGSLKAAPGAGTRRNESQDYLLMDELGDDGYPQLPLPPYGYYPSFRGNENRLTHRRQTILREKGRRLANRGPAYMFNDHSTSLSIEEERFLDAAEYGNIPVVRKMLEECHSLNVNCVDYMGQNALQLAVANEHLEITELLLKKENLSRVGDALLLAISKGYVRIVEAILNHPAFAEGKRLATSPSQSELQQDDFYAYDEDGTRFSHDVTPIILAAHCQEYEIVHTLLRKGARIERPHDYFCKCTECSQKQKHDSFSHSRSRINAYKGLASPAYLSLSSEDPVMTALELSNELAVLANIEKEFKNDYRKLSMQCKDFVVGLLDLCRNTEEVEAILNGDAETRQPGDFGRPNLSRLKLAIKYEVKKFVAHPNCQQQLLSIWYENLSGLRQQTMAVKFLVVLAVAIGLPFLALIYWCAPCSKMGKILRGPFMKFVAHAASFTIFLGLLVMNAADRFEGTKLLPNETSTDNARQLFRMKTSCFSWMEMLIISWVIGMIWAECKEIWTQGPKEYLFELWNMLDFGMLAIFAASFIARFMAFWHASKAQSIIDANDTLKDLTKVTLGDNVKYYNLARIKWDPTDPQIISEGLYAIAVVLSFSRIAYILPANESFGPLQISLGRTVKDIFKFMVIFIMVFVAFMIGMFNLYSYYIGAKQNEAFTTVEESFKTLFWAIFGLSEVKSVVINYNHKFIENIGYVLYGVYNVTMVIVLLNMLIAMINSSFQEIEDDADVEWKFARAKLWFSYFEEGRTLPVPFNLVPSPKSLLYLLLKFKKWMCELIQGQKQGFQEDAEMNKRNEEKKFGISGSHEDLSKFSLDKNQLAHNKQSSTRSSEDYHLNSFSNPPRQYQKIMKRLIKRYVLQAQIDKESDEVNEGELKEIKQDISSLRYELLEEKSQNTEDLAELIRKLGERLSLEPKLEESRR
# TRPC4 act: activators of mouse TRPC4 channel; Q9QUQ5; hit rate 0.49% among 310,000; AID 2237; HEK293 TRPC4beta/mu-opioid, Fluo4 calcium fluorescence; stronger effect = higher value; B-score at 10 µM;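 active means B-score above 5 SD of library B-scores, and initial fluorescence ratio not above library mean plus 5 SD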;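 further: positive B-score marks a calcium rise read as TRPC4 activation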
#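 system = HEK293 cells stably co-expressing mouse TRPC4beta and mu-opioid receptor | schedule = Fluo4 dye loading 45 min at room temperature, 110 s recording | measure = B-scored integrated calcium fluorescence ratio | signal = Fluo4 calcium-sensitive dye fluorescence, kinetic, 1 Hz baseline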
# TRPC6 activator: activates the mouse TRPC6 cation channel | Q61143 | HEK293-TRPC6 membrane potential dye fluorescence; stronger effect = higher value | B-score at 10 µM | hit rate 0.13% among 310,000;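 active means B-score of the integrated fluorescence ratio above library mean plus 3 SD, and starting fluorescence ratio within library mean plus 5 SD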;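 further: higher score means more depolarization so channel activation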
# TRPC4 block: blocks the mouse TRPC4 cation channel; Q9QUQ5; hit rate 0.39% among 300,000; AID 2247; B-score at 10 µM; HEK293 TRPC4beta/mu-opioid, DAMGO-evoked Fluo4 calcium flux; stronger effect = lower value;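 active means B-score over 3 SD under the library average, no early fluorescence shift, positive overall ratio signal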
#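 Assay system: HEK293 cells with stable TRPC4beta plus mu-opioid receptor expression. Dosing: single dose. Measured by: Fluo4 Ca2+ flux fluorescence. Also added: DAMGO in two steps, submaximal then maximal. Read-out: B score from integrated Fluo4 fluorescence ratio.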
# TRPC4 potent: TRPC4 (mouse) allosteric potentiation. HEK293 TRPC4beta/mu-opioid, DAMGO EC20, Fluo-4 Ca2+ flux; stronger effect = higher value. B-score at 10 µM. hit rate 0.42% among 310,000. Q9QUQ5;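 active means B-score of calcium response area above 5 SD of library B-scores, with initial fluorescence ratio within 5 SD of library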;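 further: B-score of integrated fluorescence ratio over time as area under calcium response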
# TRPC4 spec 2: second check of whether TRPC6 inhibitors also affect mouse TRPC4; shares compounds with TRPC6 inh; hit rate 42% among 920; inhibition, % at 10 µM; HEK293 TRPC4/MOR, membrane potential dye fluorescence; channel activated by saturating DAMGO dose;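 active means compounds whose fluorescence signal differed from control wells by over 3 SD, either direction, in both duplicate plates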
# TRPC4 spec: tests whether TRPC6 inhibitors also affect mouse TRPC4 | HEK293 TRPC4/mu-opioid, membrane potential fluorescence | AID 2777 | shares compounds with TRPC6 inh | activity change, negative = inhibition, % at 10 µM | hit rate 61% among 920;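 active means rise or fall in signal beyond 3 SD of buffer-only wells in both replicate plates, either sign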;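 further: integrated kinetic ratio of fluorescence range over baseline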
# HEK293 MPD ctr 2-1: parental HEK293 nonspecific activity of TRPC6 inhibitors, second screen. parental HEK293 membrane potential dye fluorescence; maximal acetylcholine challenge after compound addition. signal change vs control, % at 10 µM. shares compounds with TRPC6 inh. hit rate 31% among 920;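 active means membrane potential signal moving either way by over 3 SD of the maximum-effect control, in both duplicate plates, meaning non-specific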
# HEK293 MPD ctr-1: counter-screen for TRPC6 inhibitors: effect in parental HEK293 cells | shares compounds with TRPC6 inh | parental HEK293 membrane potential dye fluorescence | membrane potential signal change, % at 10 µM | hit rate 60% among 920 | AID 2780;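 active means membrane potential signal shifting up or down by more than 3 SD of buffer-only wells, on both duplicate plates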
# HEK293 MPD ctr-2: counter-screen for TRPC6 modulators: effect in parental HEK293 cells; shares compounds with TRPC6 inh; membrane potential signal change, % at 10 µM; AID 488924; membrane potential dye fluorescence; hit rate 51% among 2,400;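 active means membrane potential signal moves up or down beyond 5 SD from buffer-only wells, on both duplicate plates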
# HEK293 MPD ctr 2-2: parental HEK293 nonspecific activity of TRPC6 modulators, second screen; AID 488926; membrane potential dye fluorescence; after compound, maximal acetylcholine stimulation; hit rate 14% among 2,400; shares compounds with TRPC6 inh; inhibition, % at 10 µM;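 active means membrane potential signal drops by more than 5 SD from the mean control signal, in both duplicate plates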;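 further: plate controls were acetylcholine ECmax control wells for no effect and buffer only wells for full effect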
# TRPC4/MOR mod: mouse TRPC4 off-target activity of TRPC6 modulators; shares compounds with TRPC6 inh; hit rate 69% among 2,400; HEK293 TRPC4/mu-opioid, membrane potential fluorescence; percent change from control (negative = decrease, positive = increase), % at 10 µM;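 active means membrane potential signal moved up or down beyond 5 SD of buffer control wells, in both duplicate plates, actives on both sides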;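 further: plate controls were assay buffer wells for no effect and DAMGO maximal-effect wells for full effect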
# TRPC4 ctr inh 2: second selectivity test of TRPC6 modulators against mouse TRPC4; HEK293 TRPC4/mu-opioid, membrane potential dye fluorescence; stimulated with maximal-effect DAMGO; shares compounds with TRPC6 inh; hit rate 55% among 2,400; inhibition, % at 10 µM;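 active means drop in membrane potential signal beyond 5 SD of the control wells in both duplicate plates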;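 further: TRPC4 counter screen for TRPC6 hits run under conditions tuned for TRPC6 not TRPC4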
# TRPC6 inh conf: mouse TRPC6 inhibitor confirmation; shares compounds with TRPC6 inh; HEK293-TRPC6, membrane potential dye, ACh-evoked depolarization; inhibition, % at 10 µM; hit rate 43% among 3,300; AID 488960;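 active means fluorescence ratio falls more than 5 SD below the full-stimulation control mean, in both duplicate runs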;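 further: integrated fluorescence ratio of peak minus minimum over baseline after agonist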
# TRPC6 act conf: confirmation of mouse TRPC6 activators. shares compounds with TRPC6 inh. HEK293-TRPC6 membrane potential dye fluorescence, FDSS. activation, % at 10 µM. hit rate 11% among 2,800;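 active means ratio signal rise beyond 5 SD above unstimulated control wells' mean, seen in both duplicate runs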;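 further: plate controls were buffer EC0 wells for no effect and acetylcholine ECmax response for full effect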
# * = called active by the depositor; i = inactive; . = no result shown; + = active, no number.
SMILES,TRPC6 inh,TRPC4 act,TRPC6 activator,TRPC4 block,TRPC4 potent,HEK293 MPD ctr-2,HEK293 MPD ctr 2-2,TRPC4/MOR mod,TRPC4 ctr inh 2,TRPC6 inh conf,TRPC6 act conf,others
CCCCCC(=O)Nc1cc(S(=O)(=O)N2CCOCC2)ccc1Oc1ccc(OCC)cc1,i,i,i,i,i,.,.,.,.,.,.,
O=c1c2c(-c3ccccc3)csc2ncn1/N=C/c1ccc(O)c([N+](=O)[O-])c1,i,i,i,i,i,.,.,.,.,.,.,
COc1ccccc1N1CCN(Cc2cc(=O)c(OCC#N)co2)CC1,i,i,i,i,i,.,.,.,.,.,.,
Cc1nc(NCc2ccccn2)c2ccccc2n1,i,i,i,i,i,.,.,.,.,.,.,
CCOC1(C)OCC(=O)[C@]2(CCC3C4CCC5=CC(=O)C=CC5(C)C4C(=O)CC32C)O1 (some centres undefined),i,i,i,i,i,.,.,.,.,.,.,
CCOCCCNS(=O)(=O)c1cc(Br)cc2c1N(C(=O)C1CC1)CC2,i,i,i,i,i,.,.,.,.,.,.,
CCCCN(CCCC)c1nc(OC)nc(-n2nnc(C(C)=O)c2C)n1,i,i,11*,i,i,240%*,i,57%*,i,i,96%*,
N#C/C(=C\c1ccc(N2CCOCC2)o1)C(=O)NCCc1ccccc1,i,i,14*,i,i,774%*,135%*,129%*,i,i,96%*,
Cc1ccc2c(c1)N(CC(=O)NC(C)CCc1ccccc1)C(=O)c1cccnc1O2 (centres undefined),i,i,i,i,i,.,.,.,.,.,.,
Nc1ccc(/C=C/C(=O)c2ccco2)cc1,-8.4*,i,25*,i,i,722%*,+,92%*,52%*,80%*,199%*,
CCN(CC(=O)NC(=O)NC1CCCC1)Cc1ccccc1,i,i,i,i,i,.,.,.,.,.,.,
O=C(Nc1c2c(nn1-c1ccc(F)cc1)CSC2)c1ccc(S(=O)(=O)N2CCOCC2)cc1,-5.6*,i,i,i,i,i,i,i,i,i,i,
N=c1c(C(=O)NCC2CCCO2)cc2c(=O)n3ccccc3nc2n1Cc1ccccc1Cl (centres undefined),-6.7*,i,i,i,78*,.,.,.,.,i,i,TRPC4 spec 2=48%*;TRPC4 spec=i;HEK293 MPD ctr 2-1=i;HEK293 MPD ctr-1=-456%*
CSc1nc2sc3c(c2c(=O)[nH]1)CC(C)(C)OC3,i,i,i,i,i,.,.,.,.,.,.,
CC[N+]1(C)CCC(=C2c3ccccc3CC(=O)c3sccc32)CC1 (centres undefined),-14*,i,i,i,i,.,.,.,.,80%*,i,TRPC4 spec 2=i;TRPC4 spec=i;HEK293 MPD ctr 2-1=43%*;HEK293 MPD ctr-1=i
COc1nc(N(c2ccccc2)c2ccccc2)nc(-n2ccnc2)n1,i,i,12*,i,i,372%*,59%*,64%*,i,i,132%*,
COc1ccc(-c2cnc(N)n2CC2CCCO2)cc1 (centres undefined),i,i,i,i,i,.,.,.,.,.,.,
CCN(CC)c1ccc(/C=N/Nc2nc3ccccc3[nH]2)cc1,-7.7*,i,i,i,i,.,.,.,.,i,i,TRPC4 spec 2=43%*;TRPC4 spec=-18%*;HEK293 MPD ctr 2-1=i;HEK293 MPD ctr-1=-235%*
CNCC(O)Cn1c2c(c3ccccc31)CCCC2 (centres undefined),i,i,i,i,i,.,.,.,.,.,.,
Brc1ccc(-c2noc3c2-c2nc(C4CCCCC4)sc2CC3)cc1,i,i,i,i,i,.,.,.,.,.,.,
Cc1c(Cc2ccccc2)c(NCCN(C)C)n2c(nc3ccccc32)c1C#N,-6*,i,i,i,i,i,i,i,54%*,i,i,
Cc1ccc(S(=O)(=O)N2CCC(C(=O)NC3CC(C)(C)NC(C)(C)C3)CC2)cc1,i,i,i,i,i,.,.,.,.,.,.,
Cc1c(-c2ccccc2)nc2ccccc2c1C(=O)O,i,i,i,i,i,.,.,.,.,.,.,
c1cncc(-c2nc(NCC3CCCO3)c3ccccc3n2)c1 (centres undefined),i,i,i,i,i,.,.,.,.,.,.,
COc1ccc(S(=O)(=O)N(C)c2ccc(C(=O)Nc3c(C)n(C)n(-c4ccccc4)c3=O)cc2)cc1,i,i,i,i,i,.,.,.,.,.,.,
CC[n+]1ccc2cc(OC)c(OC)cc2c1Cc1ccc(OC)c(OC)c1,-6.4*,i,i,i,i,-232%*,i,-40%*,i,i,i,
O=C(CC(c1ccccc1)c1ccccc1O)N1CCCCC1 (centres undefined),-6.3*,i,i,i,i,i,i,i,i,i,.,
Cc1ccc(C23CC4CC(CC(CN)(C4)C2)C3)cc1,-7.5*,i,i,i,i,.,.,.,.,i,i,TRPC4 spec 2=42%*;TRPC4 spec=-11%*;HEK293 MPD ctr 2-1=i;HEK293 MPD ctr-1=-176%*
CN1CCC(OC(=O)COc2ccc(Br)cc2)CC1,-5.5*,i,i,i,i,i,i,13%*,i,i,.,
COc1ccc(-n2c(-c3ccc(Cl)cc3)c[n+]3c2CCc2ccccc2-3)cc1,-5.1*,i,i,i,i,-123%*,i,-17%*,42%*,i,i,
